KCNQ1 act = human KCNQ1 channel potentiation or activation. P51787. CHO-K1 KCNQ1, thallium flux FluxOR fluorescence; stronger effect = higher value. B-score at 10 µM. hit rate 0.35% among 310,000. AID 2648;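 active = fluorescence ratio B-score, a plate-corrected score, at least three library SD, with initial intensity B-score within 5 SD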
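Assay system: CHO-K1 cells stably expressing KCNQ1; Medium: assay buffer with matched DMSO; Also added: K+/Tl+ depolarizing stimulus; Dosing: single dose; Timing: dye 90 min, compound 20 min, room temperature; Measured by: kinetic FluxOR thallium fluorescence, 10-s 1-Hz baseline, 110-s post-stimulus read; Read-out: peak-minus-minimum fluorescence over initial fluorescence, negative-control normalized, B-scored.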
hERG rescue = hERG (human) protection from proarrhythmic block; CHO-hERG, FluxOR thallium flux, dofetilide IC70 present; hit rate 0.51% among 310,000; activation (rescue from dofetilide block), less the hit threshold, % at 10 µM; AID 1511; Q12809;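 active = activation above the mean of controls blocked by dofetilide plus 5 SD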;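 also: thallium influx through hERG after potassium depolarization seen as dye fluorescence rise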
KCNK9 block = inhibitors of human KCNK9 two-pore domain potassium channel; HEK293 KCNK9, FluxOR thallium flux fluorescence; stronger effect = lower value; B-score at 10 µM; hit rate 1.2% among 310,000;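 active = ratio B-score over 3 SD below the library mean, with starting fluorescence within 5 SD of its mean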;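 also: negative B-score means less thallium flux so channel inhibition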
KCNQ1 block = inhibitors of human KCNQ1 potassium channel; hit rate 1.3% among 310,000; CHO-K1 KCNQ1, FluxOR thallium flux fluorescence; stronger effect = higher value; B-score at 10 µM; P51787; AID 2642;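 active = compounds whose thallium flux B-score, printed positive for inhibition, exceeds three library SD while starting fluorescence stays within three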;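 also: channel opened by potassium depolarization with thallium stimulus after 20 min compound exposure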
KCNK3 block = human KCNK3 channel inhibition, primary screen; CHO-KCNK3 thallium flux, FluxOR fluorescence; stronger effect = lower value; hit rate 0.84% among 340,000; B-score at 10 µM; O14649;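 active = B-score under library mean minus 4 SD, starting fluorescence ratio at most library mean plus 5 SD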;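 also: more negative B-score means stronger inhibition of thallium flux through KCNK3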
KCC2 mod = modulators of human KCC2 chloride dependent transport. AID 1456. KCC2 cells, thallium flux FluoZin-2 fluorescence. Q9H2X9. hit rate 2.2% among 190,000. B-score of Tl+ flux slope (higher = more flux/activation; lower = inhibition) at 10 µM;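 active = thallium flux slope and its plate-corrected score both differing from the plate sample mean at a set confidence after two filtering rounds, in either direction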;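 also: slope of fluorescence scaled to starting intensity during 10 to 20 s after thallium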
Target sequence (Q9H2X9 whole entry, looked up): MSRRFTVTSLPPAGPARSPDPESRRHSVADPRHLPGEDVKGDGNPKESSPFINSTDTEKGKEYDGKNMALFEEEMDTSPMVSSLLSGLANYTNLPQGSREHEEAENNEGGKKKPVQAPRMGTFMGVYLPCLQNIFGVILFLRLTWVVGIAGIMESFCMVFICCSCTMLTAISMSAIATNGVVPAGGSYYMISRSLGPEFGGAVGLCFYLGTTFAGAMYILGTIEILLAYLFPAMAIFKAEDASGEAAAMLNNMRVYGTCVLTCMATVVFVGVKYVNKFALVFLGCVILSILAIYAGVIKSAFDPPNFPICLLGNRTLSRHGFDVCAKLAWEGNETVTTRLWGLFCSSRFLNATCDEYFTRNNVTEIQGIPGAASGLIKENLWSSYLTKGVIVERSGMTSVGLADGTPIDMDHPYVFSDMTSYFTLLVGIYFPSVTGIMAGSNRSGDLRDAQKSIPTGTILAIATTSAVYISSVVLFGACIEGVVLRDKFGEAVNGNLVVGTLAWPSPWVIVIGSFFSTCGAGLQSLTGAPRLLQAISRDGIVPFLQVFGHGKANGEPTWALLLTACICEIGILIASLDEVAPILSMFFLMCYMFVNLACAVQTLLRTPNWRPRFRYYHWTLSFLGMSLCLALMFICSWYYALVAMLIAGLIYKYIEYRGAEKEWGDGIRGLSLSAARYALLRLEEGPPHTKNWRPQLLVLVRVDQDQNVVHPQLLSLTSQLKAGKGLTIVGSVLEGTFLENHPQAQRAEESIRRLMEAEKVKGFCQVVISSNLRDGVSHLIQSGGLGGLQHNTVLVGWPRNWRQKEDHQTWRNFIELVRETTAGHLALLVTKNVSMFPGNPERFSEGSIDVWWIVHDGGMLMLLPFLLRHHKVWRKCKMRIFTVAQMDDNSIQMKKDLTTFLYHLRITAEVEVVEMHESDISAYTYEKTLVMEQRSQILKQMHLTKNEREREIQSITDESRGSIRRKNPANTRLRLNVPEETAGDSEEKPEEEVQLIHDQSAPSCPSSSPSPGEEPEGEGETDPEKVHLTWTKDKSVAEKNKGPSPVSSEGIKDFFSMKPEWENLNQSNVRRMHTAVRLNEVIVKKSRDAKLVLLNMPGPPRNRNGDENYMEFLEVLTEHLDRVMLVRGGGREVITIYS
KCNK9 block conf = confirmation of human KCNK9 potassium channel inhibitors; shares compounds with KCNK9 block; HEK293 KCNK9 cells, FluxOR thallium flux fluorescence; inhibition, % at 10 µM; hit rate 43% among 4,900; AID 492992;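 active = thallium signal inhibited by more than 5 SD of the compound-free buffer control wells, on both duplicate plates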;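 also: 0% = assay buffer control wells without compound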
Kir21 sel = selectivity of KCNK9 modulators against mouse Kir2.1 | inhibition, % at 10 µM | hit rate 4% among 4,900 | Kir2.1 cells, FluxOR thallium flux fluorescence | shares compounds with KCNK9 block;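 active = thallium signal drop more than 5 SD beyond the mean of the no-compound control wells, seen in both duplicate plates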;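 also: signal is fluorescence rise after thallium addition divided by baseline fluorescence; plate controls were assay buffer only for no effect and full block by chlorpromazine control for full effect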
HEK293 Tl ctr = second check of KCNK9 modulator effects in non-induced HEK293 cells; inhibition, % at 10 µM; shares compounds with KCNK9 block; hit rate 40% among 4,900; FluxOR thallium flux;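 active = thallium signal drop beyond 5 SD of the untreated control mean, on both duplicate plates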;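 also: plate controls were buffer only IC0 wells for no effect and SID17386958 at its maximal inhibitory level for full effect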
KCNK3 confirm = human KCNK3 channel inhibition, confirmation assay; shares compounds with KCNK3 block; CHO-KCNK3 thallium flux, FluxOR fluorescence; 0% buffer, 100% carvedilol maximal block; ratio percent of control, % at 10 µM; hit rate 99% among 2,400;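 active = ratio percent of control, averaged over triplicates, above buffer control mean plus 5 SD, cut at about 64% in these data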;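 also: ratio is the fluorescence rise from min to max over baseline after thallium stimulus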
KCNK3 uninduced = counter-screen for KCNK3 inhibitors: effect in non-induced cells; shares compounds with KCNK3 block; non-induced KCNK3 parental cells, FluxOR thallium flux; stronger effect = lower value; thallium flux ratio (lower = more inhibition) at 10 µM; hit rate 40% among 2,400; AID 651747;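 active = thallium flux ratio, averaged over three wells, more than 5 SD below the buffer control mean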;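 also: host cells are CHO cells without KCNK3 induction; ratio is peak minus trough fluorescence over baseline then normalized to buffer controls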
* = called active by the depositor. Compounds with a hit are over-represented: about 4.1% of the library has one in this group of screens.

COc1ccc(-c2ccc(SCC(=O)c3ccc(F)cc3)nn2)cc1OC was read as KCNQ1 act inactive, hERG rescue -18.9, KCNK9 block -15.5*, KCNQ1 block inactive, KCNK3 block -9.8*, KCC2 mod -1.67, KCNK9 block conf 64.5%*, Kir21 sel inactive, HEK293 Tl ctr inactive, KCNK3 confirm 118.3* and KCNK3 uninduced inactive.
`COc1ccc(-c2[nH]c(-c3ccc4c(c3)OCO4)nc2-c2ccccc2)cc1` gave KCNQ1 act inactive, hERG rescue -7.2, KCNK9 block -10.7*, KCNQ1 block 11*, KCNK3 block -10.2*, KCNK9 block conf 55.5%*, Kir21 sel inactive, HEK293 Tl ctr 35.0%*, KCNK3 confirm 153.7* and KCNK3 uninduced 0.105*.
For O=C(C/C=N/OCc1ccc(Cl)cc1Cl)c1ccc(Cl)cc1 the results were KCNQ1 act inactive, hERG rescue -8.8, KCNK9 block -14.9*, KCNQ1 block inactive, KCNK3 block -8.99*, KCC2 mod -0.0525, KCNK9 block conf 43.0%*, Kir21 sel inactive, HEK293 Tl ctr 43.0%*, KCNK3 confirm 93.0* and KCNK3 uninduced 0.15*.
COc1cccc(CC2(CO)CCCN(Cc3ccc(OC)c(C)c3OC)C2)c1 (stereo not drawn) was read as KCNQ1 act inactive, hERG rescue -14.0, KCNK9 block inactive, KCNQ1 block inactive, KCNK3 block inactive, KCNK9 block conf inactive, Kir21 sel inactive and HEK293 Tl ctr inactive.
`CC(OC(=O)c1ccc(NC(=O)CC#N)cc1)C(=O)NC(c1ccccc1)c1ccccc1` (stereo not drawn) gave KCNK3 block inactive.
`CC/C(=N/N=C(/CC)c1ccc(O)cc1)c1ccc(O)cc1` gave KCNQ1 act inactive, hERG rescue -3.6, KCNK9 block -15.2*, KCNQ1 block inactive, KCNK3 block -9.62*, KCNK9 block conf 55.5%*, Kir21 sel inactive, HEK293 Tl ctr 30.5%*, KCNK3 confirm 92.0* and KCNK3 uninduced inactive.
Screening CCOC(=O)c1c(NC(=O)CSc2nnc(-c3ccc(OC)cc3)o2)sc2c1CCC2 returned KCNQ1 act inactive, hERG rescue -12.2, KCNK9 block inactive, KCNQ1 block inactive, KCNK3 block inactive, KCC2 mod -0.0335, KCNK9 block conf inactive, Kir21 sel inactive and HEK293 Tl ctr inactive.
For CCOc1ccccc1NC(=O)COC(=O)COc1c(Cl)cc(Cl)c2ccc(C)nc12 the results were KCNQ1 act inactive, hERG rescue -6.5, KCNK9 block inactive, KCNQ1 block inactive and KCNK3 block inactive.
Screening O=C(Cn1c(CO)nc2ccccc21)Nc1cc(C(F)(F)F)ccc1N1CCOCC1 returned KCNQ1 act inactive, hERG rescue -5.9, KCNK9 block inactive, KCNQ1 block inactive, KCNK3 block -10.2*, KCNK3 confirm 65.7* and KCNK3 uninduced inactive.
CC1(C)Cc2ccccc2C(N/N=C/c2ccc(Cl)cc2)=N1 was read as KCNQ1 act inactive, hERG rescue -12.5, KCNK9 block inactive, KCNQ1 block inactive, KCNK3 block inactive, KCC2 mod 0.00775, KCNK9 block conf inactive, Kir21 sel inactive and HEK293 Tl ctr inactive.
For Cc1cc2oc(=O)cc(CN3CCc4ccccc43)c2cc1Cl the results were KCNQ1 act inactive, hERG rescue -5.9, KCNK9 block inactive, KCNQ1 block inactive and KCNK3 block inactive.
Screening CC(C)c1cc(NC(=O)c2ccccc2)cc(C(C)C)c1O returned KCNQ1 act inactive, hERG rescue -3.3, KCNK9 block inactive, KCNQ1 block inactive, KCNK3 block inactive and KCC2 mod 0.00378.
`COc1ccc(NS(=O)(=O)c2ccc(C)c(C(=O)NCCCN3CCCC3=O)c2)cc1` gave KCNK3 block inactive.
Cc1cc(Nc2cccc(C(=O)O)c2)n2ncnc2n1 was read as KCNQ1 act inactive, hERG rescue -9.0, KCNK9 block inactive, KCNQ1 block inactive and KCNK3 block inactive.
`O=C(COC(=O)c1ccccc1NC(=O)c1ccccc1)c1ccc([N+](=O)[O-])cc1` gave KCNQ1 act inactive, hERG rescue -6.6, KCNK9 block -13.9*, KCNQ1 block inactive, KCNK3 block -9.62*, KCNK9 block conf 73.0%*, Kir21 sel inactive, HEK293 Tl ctr 33.5%*, KCNK3 confirm 104.0* and KCNK3 uninduced inactive.
For CC1CC(C)CN(S(=O)(=O)c2ccc3c(c2)CC(C)N3C(=O)C2CC2)C1 (stereo not drawn) the results were KCNQ1 act inactive, hERG rescue -9.3, KCNK9 block inactive, KCNQ1 block inactive, KCNK3 block inactive, KCNK9 block conf inactive, Kir21 sel inactive and HEK293 Tl ctr inactive.
For COc1ccc2ccc(=O)oc2c1CC=C(C)C the results were KCNQ1 act inactive, hERG rescue -12.1, KCNK9 block -15.3*, KCNQ1 block inactive, KCNK3 block -11.6*, KCC2 mod -1.86, KCNK9 block conf 71.5%*, Kir21 sel inactive, HEK293 Tl ctr 38.0%*, KCNK3 confirm 104.0* and KCNK3 uninduced inactive.
O=c1cc(N2CCCCC2)c(-c2ccccc2)nn1Cc1c(Cl)cccc1Cl was read as KCNQ1 act inactive, hERG rescue -10.2, KCNK9 block -10.4*, KCNQ1 block 9*, KCNK3 block -8.78*, KCC2 mod -1.01, KCNK9 block conf 52.0%*, Kir21 sel inactive, HEK293 Tl ctr 25.0%*, KCNK3 confirm 98.3* and KCNK3 uninduced 0.152*.
For CCc1cccc(CC)c1NC(=O)c1cccc(NC(=O)c2ccccc2)c1 the results were KCNQ1 act inactive, hERG rescue -6.2, KCNK9 block -8.6*, KCNQ1 block inactive, KCNK3 block inactive, KCNK9 block conf 64.5%*, Kir21 sel inactive, HEK293 Tl ctr inactive, KCNK3 confirm 81.3* and KCNK3 uninduced inactive.

Screening data: PubChem BioAssay, several laboratories
